The record followed here is ChEMBL document CHEMBL3286141 (Bioorg Med Chem, 2014).

Usually inhibition stands for the relative decrease from the control value, in per cent. Broadly, the IC50 is the concentration at which inhibition is half-maximal. A lower IC50 goes with higher potency. The EC50 is the concentration needed to bring the measured effect to its halfway point. Higher therefore signals weaker potency.

Calls of active or inactive are those of the source. The rule behind the calls is not given here.

Experiment [1] can be described thus: (§1) Antiproliferative activity against human pancreatic stellate cells at 10 uM after 24 to 48 hrs by AlamarBlue assay. It counts as functional. A digest of the protocol:
(§2)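 Transformed human PSC seeded at 3×10^3 cells/well in sextuplicate. Next day exposed to compound at the stated single concentration in 1% FBS medium for 24–48 h. Viability read by AlamarBlue fluorescence (ex/em 544/590 nm). Values are the mean of at least three independent experiments.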

The nature of experiment [2]: (§3) Antiproliferative activity against human pancreatic stellate cells at 20 uM after 24 to 48 hrs by AlamarBlue assay. It counts as functional. In short, it runs like this: as §2
A general note: Resazurin is reduced to fluorescent resorufin, in cell work by metabolically active cells.

A short description of experiment [3]: (§4) Antiproliferative activity against human pancreatic stellate cells at 5 uM after 24 to 48 hrs by AlamarBlue assay. The format is functional. In short, it runs like this:
as §2

For experiment [4], the species on record is Homo sapiens. The experiment is described as §4. It counts as functional. In short, it runs like this:
as §2

In experiment [5] the test system is Mus musculus. The experiment in a line: Anti-fibrotic activity in C57BL/6 mouse caerulein-induced chronic pancreatitis model assessed as reduction of fibrosis at 0.5 mg/kg, po administered qd for 6 days per week for 3 weeks using hematoxylin 7211 staining by image analysis. It counts as functional, organism-based. More on the design: dose 0.5 mg/kg. In short, it runs like this: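 C57BL/6 mice given cerulein 50 μg/kg i.p. hourly for 5 h, 3 d/week for 4 weeks; PBS controls. From week 2, oral gavage at 0.5 mg/kg/d, 6 d/week for 3 weeks, in 0.5% methylcellulose + 0.025% Tween 20. Formalin-fixed paraffin sections (5 μm) stained by IHC for fibronectin with hematoxylin counterstain; percent area of stain quantified by image analysis. n = 10–11 per group.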

Experiment [6] deals with Mus musculus. The experiment in a line: Anti-fibrotic activity in C57BL/6 mouse caerulein-induced chronic pancreatitis model assessed as reduction of stromal fibrosis at 0.5 mg/kg, po administered qd for 6 days per week for 3 weeks using hematoxylin 7211 staining by immunohistochemistry analysis. It counts as functional, organism-based. Details: dose 0.5 mg/kg.
The nature of experiment [7]: Antiproliferative activity against human pancreatic stellate cells after 24 hrs by AlamarBlue assay. The format is functional. In short, it runs like this:
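Immortalized human PSC (SV40 large T plus telomerase, DMEM/10% FBS) seeded at 3×10^3 cells/well in sextuplicate. Next day switched to 1% FBS with a range of compound concentrations for 24 h. AlamarBlue fluorescence read at 544/590 nm. IC50 taken by nonlinear regression of fluorescence versus log concentration, as mean ± SEM of at least three independent experiments.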

The nature of experiment [8]: Induction of apoptosis in human pancreatic stellate cells after 14 hrs by cell death detection ELISAPLUS assay. It counts as functional. In short, it runs like this:
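Transformed human PSC (primary cells immortalised with SV40 large T antigen and telomerase; grown in DMEM, 10% FBS, 37 °C) plated at 8×10^3 per well in triplicate; next day switched to 1% FBS with compound at various doses for 14 h. Cytoplasmic nucleosomes detected by sandwich ELISA, absorbance at 405 nm. EC50 by nonlinear regression against log concentration; at least three independent experiments.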

Experiment [9] has as its system Mus musculus. The experiment in a line: Anti-fibrotic activity in C57BL/6 mouse caerulein-induced chronic pancreatitis model assessed as reduction of tissue edema at 0.5 mg/kg, po administered qd for 6 days per week for 3 weeks using hematoxylin 7211 staining by immunohistochemistry analysis. The format is functional, organism-based. Details: dose 0.5 mg/kg.
Experiment [10] has as its system Mus musculus. Nature of the experiment: Anti-fibrotic activity in C57BL/6 mouse caerulein-induced chronic pancreatitis model assessed as reduction of acinar cell damage at 0.5 mg/kg, po administered qd for 6 days per week for 3 weeks using hematoxylin 7211 staining by immunohistochemistry analysis. The format is functional, organism-based. More on the design: dose 0.5 mg/kg.

Experiment [11] is filed under the species Homo sapiens. The description is as §1. It counts as functional. A digest of the protocol: as §2
The species named for experiment [12] is Homo sapiens. Described as §3. The format is functional. In short, it runs like this:
as §2

With `COc1cc(OC)c2c(=O)cc(-c3ccc(OCC(O)CN4CCCC4)cc3)oc2c1` (centres undefined), the inhibition at 10 µM in [1] turned out to be 37%. In [2], this molecule yielded an inhibition at 20 µM of 57%. At 5 µM the inhibition in experiment [3] was 21%.

As for `COc1cc(OC)c2c(=O)cc(-c3ccc(-c4ccc(F)nc4)cc3)oc2c1`, in [1], the inhibition at 10 µM came out at 6%. Besides, at 20 µM the inhibition in [2] was 19%. The inhibition entry in experiment [4] is “inactive”.

Consider `COc1cc(OC)c2c(=O)cc(-c3ccc(NCCN4CCCC4)cc3)oc2c1`, for which the inhibition at 10 µM in experiment [1] stood at 51%. Moreover, 20 µM produced 80% inhibition in [2]. In experiment [3], this molecule showed an inhibition at 5 µM of 21%.

For `COc1cc(OC)c2c(=O)cc(-c3ccc(NCCN(C)C)cc3)oc2c1`, in [1], the inhibition at 10 µM stood at 60%. This molecule also registered an inhibition at 20 µM in experiment [2] of 84%. In [3], the inhibition at 5 µM was determined as 30%.

Regarding `COc1cc(OC)c2c(=O)cc(-c3ccc(OC4CCNCC4)cc3)oc2c1`, at 10 µM the inhibition in experiment [1] was 21%. For the same molecule, the inhibition entry in experiment [4] was “inactive”.

In the case of `O=c1cc(-c2ccc(O)cc2)oc2cc(O)cc(O)c12` [APIGENIN], the result in experiment [5], in experiment [6], in experiment [9] and in experiment [10] was Active. In experiment [1], this molecule returned an inhibition at 10 µM of 34%. The molecule also returned an inhibition at 20 µM in [2] of 64%. The inhibition at 5 µM in experiment [3] was found to be 11%. In addition, the half-maximal inhibitory concentration (IC50) in experiment [7] was determined as 18.6 µM. It took 24.5 µM to reach a half-maximal effect in experiment [8] (EC50).

In the case of `COc1cc(OC)c2c(=O)cc(-c3ccc(OCCN4CCN(C)CC4)cc3)oc2c1`, testing at 10 µM in experiment [1] gave an inhibition of 42%. In experiment [2], 20 µM produced 67% inhibition. Moreover, the inhibition at 5 µM in experiment [3] worked out at 22%.

For `COc1cc(OC)c2c(=O)cc(-c3ccc(OCCN4CCCC4=O)cc3)oc2c1`, in [1], the inhibition at 10 µM was 14%. The inhibition at 20 µM in experiment [2] turned out to be 33%. The same molecule yielded an inhibition at 5 µM in experiment [3] of 7%.

In turn, `COc1cc(OC)c2c(=O)cc(-c3ccc(OCCN(C)C)cc3)oc2c1` returned an inhibition at 10 µM in experiment [1] of 51%. Further, in [2], the inhibition at 20 µM stood at 65%. Moreover, 5 µM produced 19% inhibition in [3].

Turning to `COc1cc(OC)c2c(=O)cc(-c3ccc(OCCBr)cc3)oc2c1`, the inhibition entry in experiment [11] and in experiment [4] was “inactive” each time. This molecule had an inhibition at 20 µM in experiment [2] of 20%.

For `COc1cc(OC)c2c(=O)cc(-c3ccc(OCC4CO4)cc3)oc2c1` (centres undefined), the outcome in experiment [5], in experiment [6], in experiment [9] and in experiment [10] was Active. Further, the inhibition at 10 µM in experiment [1] came to 89%. The same molecule returned an inhibition at 20 µM in experiment [2] of 93%. Also, the inhibition at 5 µM in [3] was determined as 69%. In addition, in [7], the midpoint of inhibition, the IC50, lay at 2.5 µM. In experiment [8], this molecule displayed an EC50 of 9.6 µM.

With `COc1cc(OC)c2c(=O)cc(-c3ccc(OCCF)cc3)oc2c1`, the inhibition entry in experiment [11] and in experiment [4] was “inactive” each time. The inhibition at 20 µM in experiment [2] stood at 21%.

Consider `COc1cc(OC)c2c(=O)cc(-c3ccc(OCCCN(C)C)cc3)oc2c1`, for which the inhibition at 10 µM in experiment [1] was found to be 59%. The molecule also displayed an inhibition at 20 µM in [2] of 86%. This molecule displayed an inhibition at 5 µM in [3] of 36%.

As to `COc1cc(OC)c2c(=O)cc(-c3ccc(Br)cc3)oc2c1`, the inhibition at 10 µM in experiment [1] is 10%. Besides, the inhibition at 20 µM in [2] is 22%. The molecule also showed an inhibition at 5 µM in [3] of 12%.

As to `COc1cc(OC)c2c(=O)cc(-c3ccc(OCC(O)CO)cc3)oc2c1` (centres undefined), 10 µM produced 11% inhibition in experiment [1]. This molecule showed an inhibition at 20 µM in experiment [2] of 16%. The inhibition result in experiment [4] is “inactive”.

Turning to `COc1cc(OC)c2c(=O)cc(-c3ccc(OCCN4CCOCC4)cc3)oc2c1`, the inhibition entry in [11], in [12] and in experiment [4] was “inactive” in each case.

In the case of `COc1cc(OC)c2c(=O)cc(-c3ccc(O)cc3)oc2c1`, the inhibition result in experiment [11], in [12] and in experiment [4] was “inactive” each time.

On to `COc1cc(OC)c2c(=O)cc(-c3ccc(OCCN4CCCC4)cc3)oc2c1`, for which the inhibition at 10 µM in experiment [1] is 66%. The inhibition at 20 µM in experiment [2] was 98%. Moreover, the inhibition at 5 µM in experiment [3] was found to be 48%.

In the case of `COc1cc(OC)c2c(=O)cc(-c3ccc(OCC(O)CN(C)C)cc3)oc2c1` (centres undefined), the inhibition at 10 µM in [1] is 60%. The molecule further registered an inhibition at 20 µM in experiment [2] of 71%. Moreover, the inhibition at 5 µM in experiment [3] came out at 42%.

For the molecule `COc1cc(OC)c2c(=O)cc(-c3ccc(OCC(O)CN4CCCCC4)cc3)oc2c1` (centres undefined), the outcome in experiment [5], in [6], in experiment [9] and in [10] was Active. This molecule registered an inhibition at 10 µM in [1] of 65%. In [2], this molecule yielded an inhibition at 20 µM of 95%. The molecule also gave an inhibition at 5 µM in experiment [3] of 34%. Moreover, the IC50 in experiment [7] is 8 µM. Besides, the EC50 in experiment [8] was determined as 35.2 µM.

Regarding `COc1cc(OC)c2c(=O)cc(-c3ccc(OCCN4CCCCC4)cc3)oc2c1`, the inhibition at 10 µM in experiment [1] was found to be 64%. Moreover, the inhibition at 20 µM in experiment [2] was determined as 97%. For the same molecule, testing at 5 µM in experiment [3] gave an inhibition of 45%.

In the case of `COc1cc(OC)c2c(=O)cc(-c3ccc(OCCN)cc3)oc2c1`, at 10 µM the inhibition in experiment [1] was 35%. The molecule also returned an inhibition at 20 µM in experiment [2] of 70%. The same molecule returned an inhibition at 5 µM in [3] of 6%.

Turning to `CCN(CC)CCOc1ccc(-c2cc(=O)c3c(OC)cc(OC)cc3o2)cc1`, the inhibition at 10 µM in [1] was 60%. For the same molecule, the inhibition at 20 µM in experiment [2] was determined as 72%. In experiment [3], this molecule registered an inhibition at 5 µM of 33%.

In turn, `COc1cc(OC)c2c(=O)cc(-c3ccc(OCCCN)cc3)oc2c1` had an inhibition at 10 µM in experiment [1] of 39%. Further, the inhibition at 5 µM in experiment [3] came to 22%.

In turn, `COC(=O)[C@@H]1CCCN1CCOc1ccc(-c2cc(=O)c3c(OC)cc(OC)cc3o2)cc1` returned an inhibition at 10 µM in experiment [1] of 37%. Moreover, in experiment [2], the inhibition at 20 µM is 67%. In [3], this molecule yielded an inhibition at 5 µM of 22%.

`O=c1cc(-c2ccc(OCCN3CCCC3)cc2)oc2cc(O)cc(O)c12` yielded an inhibition at 10 µM in experiment [1] of 71%. Further, the inhibition at 20 µM in [2] is 90%. In experiment [3], this molecule gave an inhibition at 5 µM of 2%.

As for `COc1cc(O)c2c(=O)cc(-c3ccc(OCCN4CCCC4)cc3)oc2c1`, the inhibition at 10 µM in [1] was found to be 39%. This molecule also registered an inhibition at 20 µM in [2] of 99%. For the same molecule, in experiment [4], the inhibition entry is “inactive”.

Molecule `COc1cc(OC)c2c(=O)cc(-c3ccc(OC4CCN(C)CC4)cc3)oc2c1` displayed an inhibition at 10 µM in experiment [1] of 49%. The same molecule returned an inhibition at 5 µM in experiment [3] of 28%.
